ChEMBL document CHEMBL1177686, “Constrained peptidomimetics as antiplasmodial falcipain-2 inhibitors” (Bioorg Med Chem, 2010)

Columns and labels:
[1] = target: Rhodesain (Trypanosoma brucei rhodesiense, UniProt Q95PM0); test: Inhibition of Trypanosoma brucei rhodesiense rhodesain after 10 mins
How it was run: (§1)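 Rhodesain with Cbz-Phe-Arg-AMC 10 µM in 100 mM sodium acetate pH 5.5, 10 mM DTT. Fluorescence (ex 365/em 460 nm) read continuously for 10 min at increasing inhibitor levels, duplicate runs. Kiapp and kinac from hyperbolic kobs fit, corrected to Ki using Km 0.9 µM. k2nd as kinac/Ki, or from kobs/[I] when linear. Dixon plot if time-independent.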

[2] = target: Cathepsin B (Homo sapiens, UniProt P07858); test: Inhibition of human cathepsin B
[3] = target: Rhodesain (Trypanosoma brucei rhodesiense) (UniProt Q95PM0); test: Ratio of Kinact to Ki for Trypanosoma brucei rhodesiense rhodesain after 10 mins; how it was run: as §1
[4] = Selectivity ratio of Ki for Plasmodium falciparum recombinant falcipain-2 to Ki for Trypanosoma brucei rhodesiense rhodesain
[5] = target: T1, Falcipain 2 (Plasmodium falciparum) (UniProt Q9N6S8); test: Ratio of Kinact to Ki for Plasmodium falciparum recombinant falcipain-2 after 10 min
T1 sequence (whole entry): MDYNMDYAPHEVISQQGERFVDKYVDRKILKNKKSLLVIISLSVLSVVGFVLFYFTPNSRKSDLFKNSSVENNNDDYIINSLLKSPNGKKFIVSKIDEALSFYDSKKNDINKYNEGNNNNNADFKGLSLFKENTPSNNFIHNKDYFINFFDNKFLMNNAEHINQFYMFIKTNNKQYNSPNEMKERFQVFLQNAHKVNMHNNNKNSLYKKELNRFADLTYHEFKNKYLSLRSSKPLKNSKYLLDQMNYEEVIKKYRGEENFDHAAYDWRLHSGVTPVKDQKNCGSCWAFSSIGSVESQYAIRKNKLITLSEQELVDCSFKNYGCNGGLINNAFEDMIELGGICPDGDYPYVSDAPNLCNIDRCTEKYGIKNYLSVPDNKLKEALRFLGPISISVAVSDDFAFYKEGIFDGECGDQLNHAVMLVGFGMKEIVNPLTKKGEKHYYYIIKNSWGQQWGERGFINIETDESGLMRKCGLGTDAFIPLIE

[6] = system: Plasmodium falciparum; test: Antiplasmodial activity against Plasmodium falciparum FCBR infected in human erythrocytes assessed as parasite viability; assay type: functional, organism-based; details: FCBR/Columbia
How it was run: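 P. falciparum FCBR kept in human A Rh+ erythrocytes, RPMI 1640 with 25 mM HEPES, 20 mM bicarbonate, 0.5% AlbuMAX I, 2.5% hematocrit, 37 °C, 94% N2/1% O2/5% CO2. Early-stage parasites plated at 1% parasitemia with compound (DMSO stock diluted 10-fold in 50% ethanol), 100-0.0488 µM, quadruplicates. Ethanol-only negative and 2 µM chloroquine positive controls. Viability assayed by a published method.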

[7] = target: T2, Procathepsin L (Homo sapiens, UniProt P07711); test: Inhibition of human cathepsin L
How it was run: (§2)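 Cathepsin L assay on Cbz-Phe-Arg-AMC 5 µM. […] Second-order constant k2nd taken as kinac/Ki.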
Target sequence in this assay (P07711 whole entry): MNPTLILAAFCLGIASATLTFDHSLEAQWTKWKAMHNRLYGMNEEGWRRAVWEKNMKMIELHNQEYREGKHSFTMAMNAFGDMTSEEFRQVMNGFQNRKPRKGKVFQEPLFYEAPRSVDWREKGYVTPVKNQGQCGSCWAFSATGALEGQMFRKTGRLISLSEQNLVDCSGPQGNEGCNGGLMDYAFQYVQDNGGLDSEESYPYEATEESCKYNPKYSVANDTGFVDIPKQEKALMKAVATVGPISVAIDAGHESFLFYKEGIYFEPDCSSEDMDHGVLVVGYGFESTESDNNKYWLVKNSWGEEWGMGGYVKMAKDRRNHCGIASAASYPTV

[8] = target: T3, Falcipain 2 (Plasmodium falciparum, UniProt Q9N6S8); test: Inhibition of Plasmodium falciparum recombinant falcipain-2 after 10 min
T3 sequence (Q9N6S8 whole entry): T1 sequence (whole entry)

[9] = target: T2, Procathepsin L; test: Ratio of Kinact to Ki for human cathepsin L; how it was run: as §2
Target sequence in this assay (P07711 114-333 limits assumed): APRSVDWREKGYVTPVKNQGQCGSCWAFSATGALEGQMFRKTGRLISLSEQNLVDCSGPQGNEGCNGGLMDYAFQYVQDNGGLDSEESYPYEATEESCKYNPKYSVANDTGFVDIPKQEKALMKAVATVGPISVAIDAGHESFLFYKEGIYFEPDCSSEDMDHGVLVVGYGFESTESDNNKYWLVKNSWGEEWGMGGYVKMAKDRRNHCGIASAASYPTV

Chain of Rhodesain (Q95PM0 whole entry): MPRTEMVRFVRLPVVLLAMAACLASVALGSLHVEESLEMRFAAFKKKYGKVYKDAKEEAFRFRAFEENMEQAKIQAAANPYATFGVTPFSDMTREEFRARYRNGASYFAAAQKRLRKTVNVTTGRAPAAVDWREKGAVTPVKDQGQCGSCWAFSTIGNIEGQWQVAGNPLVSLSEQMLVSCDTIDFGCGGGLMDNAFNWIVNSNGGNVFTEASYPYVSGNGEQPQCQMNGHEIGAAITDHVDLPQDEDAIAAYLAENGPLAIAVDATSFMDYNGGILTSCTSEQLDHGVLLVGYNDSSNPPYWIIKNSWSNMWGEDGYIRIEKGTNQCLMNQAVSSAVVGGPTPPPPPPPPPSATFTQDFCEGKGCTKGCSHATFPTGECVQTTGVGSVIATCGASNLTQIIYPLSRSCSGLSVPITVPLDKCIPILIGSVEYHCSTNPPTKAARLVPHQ
Chain of Rhodesain (Trypanosoma brucei rhodesiense) (Q95PM0 1-450): as the sequence (Q95PM0 whole entry) above

Row | SMILES | Ki [1] [nM] | Ki [2] [µM] | Ratio [3] | Ratio Ki [4] | Ratio [5] | IC50 [6] [µM] | Ki [7] [µM] | Ki [8] [nM] | Activity [6] | Ratio [9]
1 | COC(=O)/C=C/[C@H](CC(C)C)NC(=O)CN1C(=O)[C@@H](COC(=O)Nc2ccc(Cl)cc2C(F)(F)F)N=C(c2ccccc2)c2ccccc21 | 870 | 39.1 | 36000 | 5 | 18000 | 26.9 | > 150 | 2220 |  | 
2 | COC(=O)/C=C/CNC(=O)CN1C(=O)[C@@H](COC(=O)Nc2ccc(Cl)cc2C(F)(F)F)N=C(c2ccccc2)c2ccccc21 | 810 |  | 34600 | 5 | 3.57e+06 |  |  | 17 |  | 
3 | COC(=O)/C=C/CNC(=O)CN1C(=O)[C@@H](COC(=O)Nc2ccc(Cl)cc2C(F)(F)F)N=C(c2ccc(Br)cc2)c2ccccc21 | 470 | > 150 | 46000 | 5 | 24500 | 6.33 | > 150 | 1560 |  | 
4 | COC(=O)/C=C/CNC(=O)CN1C(=O)[C@@H](COC(=O)Nc2ccc(Cl)cc2C(F)(F)F)N=C(c2ccc(OC)cc2)c2ccccc21 |  | 10.9 |  | 5 |  |  | 59.9 | > 100000 |  | 
5 | C=CCNC(=O)CN1C(=O)[C@@H](CO)N=C(c2ccccc2)c2ccccc21 |  |  |  | 5 |  |  |  |  | Dose-dependent effect | 
6 | COC(=O)/C=C/CNC(=O)CN1C(=O)[C@@H](COC(=O)Nc2ccc(Cl)cc2C(F)(F)F)N=C(c2ccccc2)c2cc(Cl)ccc21 | 87 | 6.1 | 220000 | 5 | 76000 | 28.9 | 29.8 | 460 |  | 
7 | COC(=O)/C=C/CNC(=O)CN1C(=O)[C@@H](COC(=O)NC2CCCCC2)N=C(c2ccccc2)c2ccccc21 |  | 12.4 |  | 5 |  |  | 76.5 | 89000 | Dose-dependent effect | 
8 | COC(=O)/C=C/CNC(=O)CN1C(=O)[C@@H](COC(=O)Nc2cccc3ccccc23)N=C(c2ccccc2)c2ccccc21 | 930 | 25 |  | 5 |  | 17.6 | 12.2 | 3480 |  | 6400
9 | CC(C)C[C@H](NC(=O)[C@H]1O[C@@H]1C(=O)O)C(=O)NCCCCN=C(N)N |  |  |  |  | 1.59e+06 |  |  |  |  | 
10 | COC(=O)/C=C/CNC(=O)CN1C(=O)[C@@H](COC(=O)NC23CC4CC(CC(C4)C2)C3)N=C(c2ccccc2)c2ccccc21 | 2.6 | 13.7 | 4.62e+06 | 5 | 1.16e+06 | 10.7 | 65 | 14 |  | 550
11 | CCCCNC(=O)OC[C@H]1N=C(c2ccccc2)c2ccccc2N(CC(=O)NC/C=C/C(=O)OC)C1=O |  | 20.4 |  | 5 |  |  | 2.7 | > 100000 | Dose-dependent effect | 9400
12 | COC(=O)/C=C/CNC(=O)CN1C(=O)[C@@H](COC(=O)Nc2ccc(OC)cc2)N=C(c2ccccc2)c2ccccc21 | 4300 | 2.23 |  | 5 |  | 33.1 | 12 | 15100 |  | 12500
